In ChEMBL document CHEMBL1821598, “Synthesis, structure-activity relationship and biological evaluation of anticancer activity for novel N-substituted sophoridinic acid derivatives” (Bioorg Med Chem Lett, 2011) one finds inhibition, IC50 and Activity data, which are given here for 24 compounds.

The term inhibition denotes the drop in the measured response relative to a control, in per cent. Broadly, the IC50 is the midpoint of a concentration-inhibition curve.

Each structure is given as a SMILES string. Values after ≈ are worked out from the molar mass of the structure shown. Active and inactive are the calls of the source. The calls are words filed in the database; no cut-off is given here.

Test [1] has as its system HepG2. Briefly: Inhibition of cell proliferation of human HepG2 cells at 30 ug/mL after 48 hrs by Sulforhodamine B assay. Type of test: functional. Particulars: HepG2, 48 h. A digest of the protocol: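 HepG2 cells exposed to test compounds at 30 μg/mL for 48 h. HCPT at 30 μg/mL was the positive control. Proliferation was read by SRB and reported as % inhibition. Values are mean ± SD of three separate experiments.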

Test [2] addresses T1, DNA topoisomerase 1 (Homo sapiens) (UniProt P11387).
T1 sequence (whole entry): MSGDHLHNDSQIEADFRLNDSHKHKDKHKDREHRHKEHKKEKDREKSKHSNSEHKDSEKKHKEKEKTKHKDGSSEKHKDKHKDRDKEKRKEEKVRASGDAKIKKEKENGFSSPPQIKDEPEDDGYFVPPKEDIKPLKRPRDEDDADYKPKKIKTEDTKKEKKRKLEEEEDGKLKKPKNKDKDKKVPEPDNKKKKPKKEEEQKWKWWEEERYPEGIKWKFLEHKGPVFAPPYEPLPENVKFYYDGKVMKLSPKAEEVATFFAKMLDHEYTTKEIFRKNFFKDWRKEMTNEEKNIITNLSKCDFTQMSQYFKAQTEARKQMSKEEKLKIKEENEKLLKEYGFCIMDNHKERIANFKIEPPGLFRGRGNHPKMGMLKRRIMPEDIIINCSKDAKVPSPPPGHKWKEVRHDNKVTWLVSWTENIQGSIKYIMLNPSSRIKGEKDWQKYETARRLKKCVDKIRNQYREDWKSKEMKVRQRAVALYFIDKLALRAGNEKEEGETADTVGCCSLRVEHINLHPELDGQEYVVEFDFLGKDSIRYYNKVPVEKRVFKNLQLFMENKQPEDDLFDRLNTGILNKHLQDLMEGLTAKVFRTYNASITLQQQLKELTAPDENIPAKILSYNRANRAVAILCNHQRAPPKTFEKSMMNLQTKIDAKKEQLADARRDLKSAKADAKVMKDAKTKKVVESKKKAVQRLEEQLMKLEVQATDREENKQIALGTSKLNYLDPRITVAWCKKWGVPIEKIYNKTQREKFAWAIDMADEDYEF
Nature of the test: Inhibition of DNA topoisomerase 1 using DNA substrate after 0.5 hrs by gel electrophoresis. A digest of the protocol:
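Run over a range of concentrations, with HCPT as positive control.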

For test [3], the system named is HepG2. Nature of the test: Cytotoxicity against human HepG2 cells after 48 hrs by Sulforhodamine B assay. It is filed as functional, cell-based. The conditions noted are these: for IC50: HepG2, 48 h. The method in brief:
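HepG2 cells treated at a series of concentrations for 48 h. Cell death was read by sulforhodamine B staining.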

Test [4] can be described thus: Inhibition of cell proliferation of human […] cells at 30 ug/mL after 48 hrs by Sulforhodamine B assay. It is filed as functional. A digest of the protocol: (§1)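 Human tumor cell lines were treated at 30 μg/mL for 48 h. Antiproliferative activity was measured by SRB assay.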
For orientation: In SRB staining, fixed cells bind dye roughly in proportion to their protein.

For another test, the system named is A549. Nature of the test: Inhibition of cell proliferation of human A549 cells at 30 ug/mL after 48 hrs by Sulforhodamine B assay. It is filed as functional. The conditions noted are these: A549, 48 h. The method in brief: as §1
A further test deals with MCF7. Briefly: Inhibition of cell proliferation of human MCF7 cells at 30 ug/mL after 48 hrs by Sulforhodamine B assay. Type of test: functional. Particulars: MCF7, 48 h. The method in brief:
as §1

Test [5] relates to HepG2. Briefly: Cell cycle arrest in human HepG2 cells assessed as accumulation at G0/G1 phase at 20 ug/mL after 4 hrs by flow cytometry (Rvb= 63.1%). Type of test: functional. The method in brief: (§2)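 HepG2 cells incubated with or without compound at 20 μg/mL for 4, 12 or 24 h. Cell cycle distribution (G0/G1, S, G2/M) was read from DNA content by flow cytometry. Untreated cells served as control.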
(In general: A flow cytometer gives signals particle by particle.)

In test [6] the test system is HepG2. Briefly: Cell cycle arrest in human HepG2 cells assessed as accumulation at G0/G1 phase at 20 ug/mL after 12 hrs by flow cytometry (Rvb= 63.1%). It is filed as functional. A digest of the protocol:
as §2

Test [7] deals with HepG2. Nature of the test: Cell cycle arrest in human HepG2 cells assessed as accumulation at G0/G1 phase at 20 ug/mL after 24 hrs by flow cytometry (Rvb= 63.1%). Type of test: functional. The method in brief:
as §2

The subject of test [8] is HepG2. Briefly: Cell cycle arrest in human HepG2 cells assessed as accumulation at S phase at 20 ug/mL after 4 hrs by flow cytometry (Rvb= 25.4%). It is filed as functional. A digest of the protocol:
as §2

Test [9] concerns HepG2. Nature of the test: Cell cycle arrest in human HepG2 cells assessed as accumulation at S phase at 20 ug/mL after 12 hrs by flow cytometry (Rvb= 25.4%). Type of test: functional. The method in brief: as §2
In test [10] the test system is HepG2. Briefly: Cell cycle arrest in human HepG2 cells assessed as accumulation at S phase at 20 ug/mL after 24 hrs by flow cytometry (Rvb= 25.4%). It is filed as functional. A digest of the protocol:
as §2

The test system of test [11] is HepG2. Briefly: Cell cycle arrest in human HepG2 cells assessed as accumulation at G2/M phase at 20 ug/mL after 4 hrs by flow cytometry (Rvb= 11.5%). It is filed as functional. A digest of the protocol:
as §2

For test [12], the system named is HepG2. Nature of the test: Cell cycle arrest in human HepG2 cells assessed as accumulation at G2/M phase at 20 ug/mL after 12 hrs by flow cytometry (Rvb= 11.5%). Type of test: functional. A digest of the protocol: as §2
Test [13] relates to HepG2. Briefly: Cell cycle arrest in human HepG2 cells assessed as accumulation at G2/M phase at 20 ug/mL after 24 hrs by flow cytometry (Rvb= 11.5%). It is filed as functional. A digest of the protocol:
as §2

Test [14] concerns HepG2. Nature of the test: Induction of apoptosis in human HepG2 cells assessed as disappearance of nuclear membrane and appearance of apoptotic body at 20 ug/mL after 48 hrs by microscopy relative to control. It is filed as functional, cell-based. The method in brief:
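HepG2 cells untreated or treated at 20 μg/mL for 48 h. Cells were harvested onto slides and examined by microscopy for apoptotic morphology.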

Turning to `COc1ccc(C(=O)N2C[C@@H]3CCCN4CCC[C@@H]([C@H]34)[C@@H]2CCCC(=O)O)cc1`, the inhibition at 30 µg/mL in the test with HepG2 [1] is less than 5%.

With `O=C(O)CCC[C@H]1[C@H]2CCCN3CCC[C@@H](CN1C(=O)c1ccc(F)c([N+](=O)[O-])c1)[C@@H]23`, 30 µg/mL produced 7.7% inhibition with HepG2 [1].

Take `COC(=O)N1C[C@@H]2CCCN3CCC[C@@H]([C@H]23)[C@@H]1CCCC(=O)O`: the inhibition at 30 µg/mL in the test on HepG2 [1] came to 7.8%.

As for `CC(=O)N1C[C@@H]2CCCN3CCC[C@@H]([C@H]23)[C@@H]1CCCC(=O)O`, at 30 µg/mL the inhibition with HepG2 [1] was 11.2%.

In the test on HepG2 [1], `O=C1CCC[C@@H]2[C@H]3CCCN4CCC[C@H](CN12)[C@@H]34` [SOPHORIDINE] came in with an inhibition at 30 µg/mL of 13.8%. The inhibition result in [2] is “Active”.

Consider `O=C(O)CCC[C@H]1[C@H]2CCCN3CCC[C@@H](CN1S(=O)(=O)c1ccccc1)[C@@H]23`, for which the inhibition at 30 µg/mL with HepG2 [1] is less than 5%.

On to `COc1cc(C(=O)N2C[C@@H]3CCCN4CCC[C@@H]([C@H]34)[C@@H]2CCCC(=O)O)cc(OC)c1OC`, for which testing at 30 µg/mL in the test with HepG2 [1] gave an inhibition of 11.8%.

In the test with HepG2 [1], `CC[C@@]1(O)C(=O)OCc2c1cc1n(c2=O)Cc2cc3cc(O)ccc3nc2-1` [HYDROXYCAMPTOTHECIN] returned an inhibition at 30 µg/mL of 92%.

`O=C(O)CCC[C@H]1[C@H]2CCCN3CCC[C@@H](CN1C(=O)OCc1ccccc1)[C@@H]23`: at 30 µg/mL the inhibition in the test on HepG2 [1] was 8.4%.

Consider `O=C(O)CCC[C@H]1[C@H]2CCCN3CCC[C@@H](CN1C(=O)c1ccc4c(c1)OCO4)[C@@H]23`, for which the inhibition at 30 µg/mL with HepG2 [1] amounted to 11.4%.

Take `O=C(O)CCC[C@H]1[C@H]2CCCN3CCC[C@@H](CN1C(=O)CBr)[C@@H]23`: the inhibition result with HepG2 [3] is “Dose-dependent effect”. Also, the IC50 in the test with HepG2 [3] came to 15.4 µg/mL (≈ 39.8 µM). Also, the inhibition at 30 µg/mL was 88% in the test on HepG2 [1], 68% in [4], 40% in the test on A549 and 73.3% in the test with MCF7. The Activity in the test with HepG2 [5] is given as 50.4%; with HepG2 [6] it was 53.8%; in the test on HepG2 [7] it was 47.7%; in the test with HepG2 [8] it was 40.2%; in the test with HepG2 [9], 38.3%; in the test with HepG2 [10], 41.8%. Besides, the Activity in the test on HepG2 [11] is on record as 9.43%; in the test on HepG2 [12], 7.88%; in the test with HepG2 [13], 10.4%. For the same compound, the outcome with HepG2 [14] was Active. Also, the inhibition result in test [2] is “Active”.

On to `COc1ccc(C(=O)N2C[C@@H]3CCCN4CCC[C@@H]([C@H]34)[C@@H]2CCCC(=O)O)cc1[N+](=O)[O-]`, for which the inhibition at 30 µg/mL in the test with HepG2 [1] was less than 5%.

`O=C(O)CCC[C@H]1[C@H]2CCCN3CCC[C@@H](CN1C(=O)c1ccccc1)[C@@H]23` had an inhibition at 30 µg/mL with HepG2 [1] of less than 5%.

The compound `O=C(O)CCC[C@H]1[C@H]2CCCN3CCC[C@@H](CN1C(=O)c1ccc(F)cc1)[C@@H]23` yielded an inhibition at 30 µg/mL in the test with HepG2 [1] of less than 5%.

Consider `O=C(O)CCC[C@H]1[C@H]2CCCN3CCC[C@@H](CN1C(=O)c1cccc([N+](=O)[O-])c1)[C@@H]23`, for which the inhibition at 30 µg/mL with HepG2 [1] is less than 5%.

For `CC(C)(C)C(=O)N1C[C@@H]2CCCN3CCC[C@@H]([C@H]23)[C@@H]1CCCC(=O)O`, in the test with HepG2 [3], the inhibition entry is “Dose-dependent effect” and the IC50 came to 43.6 µg/mL (≈ 124 µM). Besides, the inhibition at 30 µg/mL in the test on HepG2 [1] turned out to be 41.1%.

In the test with HepG2 [1], `Cc1ccc(CN2C[C@@H]3CCCN4CCC[C@@H]([C@H]34)[C@@H]2CCCC(=O)O)cc1` returned an inhibition at 30 µg/mL of less than 5%.

In the test with HepG2 [1], `O=C(O)CCC[C@@H]1NC[C@@H]2CCCN3CCC[C@H]1[C@H]23` [SOPHORIDINIC ACID] displayed an inhibition at 30 µg/mL of 10.3%.

Regarding `Cc1ccc(S(=O)(=O)N2C[C@@H]3CCCN4CCC[C@@H]([C@H]34)[C@@H]2CCCC(=O)O)cc1`, in the test with HepG2 [1], at 30 µg/mL the inhibition was 13.4%.

In the test on HepG2 [1], `CCOC(=O)N1C[C@@H]2CCCN3CCC[C@@H]([C@H]23)[C@@H]1CCCC(=O)O` registered an inhibition at 30 µg/mL of 19.9%.

For the compound `Cc1c(C(=O)N2C[C@@H]3CCCN4CCC[C@@H]([C@H]34)[C@@H]2CCCC(=O)O)cccc1[N+](=O)[O-]`, at 30 µg/mL the inhibition with HepG2 [1] was 8.9%.

`CC(Br)C(=O)N1C[C@@H]2CCCN3CCC[C@@H]([C@H]23)[C@@H]1CCCC(=O)O` (stereo partly drawn): testing at 30 µg/mL with HepG2 [1] gave an inhibition of 15.6%.

As for `Cc1ccc(C(=O)N2C[C@@H]3CCCN4CCC[C@@H]([C@H]34)[C@@H]2CCCC(=O)O)cc1`, the inhibition at 30 µg/mL with HepG2 [1] worked out at 8.5%.

For the compound `COc1ccc(CN2C[C@@H]3CCCN4CCC[C@@H]([C@H]34)[C@@H]2CCCC(=O)O)cc1`, in the test with HepG2 [1], the inhibition at 30 µg/mL was less than 5%.
